# Compound activity: PubChem BioAssay, SRMLSC
# The full list was thinned out, with hits kept by preference.
# HCT116 PTEN-null – growth suppressors of cells with PTEN tumor suppressor deletion. 140,000 compounds, 1.2% hits. AID 827. HCT116 PTEN-null viability, CellTiter-Glo, 60 h; active compounds read low. viability, % at 10 µM;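 active means viability at or below a set limit, 4 SD under the median of all tested compounds, cut at about 3.7% in these data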;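 further: PTEN knockout HCT116 line with beta catenin targeted HCT116 as companion control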
# HUVEC prolif 384 – inhibitors of human endothelial cell proliferation; HUVEC proliferation, CellTiter-Glo luminescence, 72 h; active compounds read low; viability, % at 10 µM (by protocol); 86,000 compounds, 1.1% hits; AID 648;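 active means viability at or below 30%; inactive means viability above 30%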;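 further: 100% = median luminescence of DMSO-only cell control wells on each plate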
# Lung fibro prol – blocks proliferation of human lung fibroblasts | viability, % at 10 µM | LL 47 human lung fibroblast viability, ATP luminescence; active compounds read low | 85,000 compounds, 1.1% hits;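 active means viability at or below 50% in the single dose screen; inactive means viability above 50%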;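 further: compound exposure lasted 72 h before the ATP readout; 100% = median luminescence of untreated cell-only wells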
#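 Assay system: human lung fibroblast line LL 47, low passage. Input: 1,150 fibroblasts seeded per well. Times: overnight cell rest, 72 h compound treatment at 37 °C. Evaluation: % viability of median cell-only signal. Technique: luminescent ATP detection, CellTiter-Glo. Control set: cell-only wells, no compound.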
# H69AR growth 86K – blocks growth of human H69AR lung tumor cells. H69AR lung tumor viability, ATP luminescence, 72 h; active compounds read low. viability, % at 10 µM. 85,000 compounds, 6% hits. AID 598;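 active means viability at or below 40%; inactive means viability above 40%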;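 further: multidrug resistant small cell line overexpressing MRP-1 efflux transporter; 100% = mean luminescence of untreated control wells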
# HCT116 bCat-KO – beta-catenin-lacking colon tumor cell growth suppression | HCT116 beta-catenin knockout viability, CellTiter-Glo, 60 h; active compounds read low | viability, % at 10 µM | 140,000 compounds, 1.5% hits;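 active means viability at or under a set limit, the compound median less 4 SD, cut at about 6% in these data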;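 further: 0% = Hyamine 1622 control at 20 µM and 100% = untreated cell control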
# Active calls of the source: *; . = not tested or not shown.
SMILES,HCT116 PTEN-null,HUVEC prolif 384,Lung fibro prol,H69AR growth 86K,HCT116 bCat-KO
COc1cccc(OC)c1C1=NCC(=O)Nc2c1oc1ccc(Br)cc21,16.4,46.0,59.8,34.3*,14.9
CCN1/C(=C\C=C\C2=[N+](CC)c3ccccc3C2(C)C)C(C)(C)c2ccccc21,1.1*,21.6*,8.7*,0.2*,1.1*
CCCCCn1c(N)c(C(=O)NCCN2CCOCC2)c2nc3ccccc3nc21,45.8,55.2,82.2,30.1*,53.3
CCCNC(=O)c1c(N)n(CC2CCCO2)c2nc3ccccc3nc12 (stereo not drawn),62.6,67.3,91.7,87.4,69.8
CCOC(=O)c1c(NC(=O)c2c(N)n(CCCOC)c3nc4ccccc4nc23)sc2c1CCCC2,14.5,76.4,90.3,10.8*,4.0*
CCOC(=O)c1c(C)[nH]c(C(=O)C(Cc2ccccc2)N(C)C)c1C (stereo not drawn),108.4,.,.,.,94.3
CCOC(=O)c1c(-n2c(C)cc(C=C3C(=O)NC(=S)NC3=O)c2C)sc2c1CCCC2,5.2,.,.,.,3.8*
CCOCCCn1c(N)c(C(=O)Nc2sc3c(c2C(=O)OC)CCCC3)c2nc3ccccc3nc21,29.3,.,.,.,48.5
CCOc1cccc(OCC)c2c(C)[n+](CC3CCCO3)c(C)c1-2 (stereo not drawn),108.0,94.6,103.5,32.1*,95.8
O=c1c2ccccc2nc(-c2ccoc2)n1-c1ccccc1Cl,33.9,86.3,97.7,34.1*,36.2
CCCCNC(=O)c1c(N)n(Cc2ccc3c(c2)OCO3)c2nc3ccccc3nc12,34.9,40.7,60.0,5.1*,34.5
COc1ccc(CCNCc2ccc(SC)cc2)cc1,88.7,.,.,.,94.4
Cc1cccc(C)c1NC(=O)CN(C)CC(=O)Nc1ccc(C#N)c(Cl)c1,58.1,98.2,90.6,88.3,64.6
CC(C)OCCCNC(=O)c1c(N)n(CC2CCCO2)c2nc3ccccc3nc12 (stereo not drawn),39.3,74.0,96.4,62.1,45.6
Cc1ccc(NC(=O)CN2C(=O)CN=C(c3ccccc3)c3cc(Cl)ccc32)cc1,47.5,84.5,84.9,24.6*,43.7
COc1ccc(Cn2c(N)c(C(=O)NCc3ccco3)c3nc4ccccc4nc32)cc1,29.4,69.5,77.4,38.4*,51.6
CCCCn1c(=O)c(C(=O)Nc2nc3ccccc3[nH]2)c(O)c2ccccc21,.,100.0,85.1,8.5*,.
CCCCCCn1c(N)c(C(=O)NCCN2CCOCC2)c2nc3ccccc3nc21,1.4*,28.0*,72.7,1.5*,27.2
CC(C)CCn1c(=O)c(C(=O)Nc2ccccc2S(N)(=O)=O)c(O)c2ccccc21,20.6,59.2,50.2,7.4*,29.4
CCOC(=O)c1c(C)n(Cc2ccccc2)c2ccc(OCC(O)Cn3nc(C)cc3C)cc12 (stereo not drawn),65.7,61.3,99.8,12.2*,73.5
CC(=NCCN1CCCCC1)c1c(O)n(-c2ccc(Cl)cc2)c(=O)[nH]c1=O,109.8,109.7,107.7,89.1,95.3
CCCCn1c(O)c(C(CC)=NCc2cccnc2)c(=O)[nH]c1=O,95.4,90.3,95.9,67.5,92.9
O=C(c1ccc2c(c1)ncn2C1CCCCCC1)N1CCC2(CC1)OCCO2,42.3,96.9,95.0,28.5*,41.6
O=C(Nc1ccc(Cl)cc1)Nc1nccs1,35.6,53.5,55.8,29.2*,20.1
CCCCOCCCn1c(N)c(C(=O)OCCOC)c2nc3ccccc3nc21,74.2,88.6,110.9,59.4,66.5
SMILES,HCT116 PTEN-null,HUVEC prolif 384,Lung fibro prol,H69AR growth 86K,HCT116 bCat-KO
Cc1oc(C(=O)Nc2ccc(O)cc2)cc1COc1ccccc1,93.5,62.5,103.7,29.4*,90.8
CCN1CCC(O)(c2ccccc2)C(C(=O)c2ccccc2)C1 (stereo not drawn),.,101.7,105.8,69.9,.
C[C@H]1CCCC(=O)CCC/C=C/c2cc(O)cc(O)c2C(=O)O1,66.3,51.9,105.6,35.7*,65.0
Nc1c(C(=O)NCc2ccco2)c2nc3ccccc3nc2n1Cc1ccc(F)cc1,6.2,70.2,84.8,22.0*,55.3
COc1ccc(CCNC(=O)c2c(N)n(CCN3CCOCC3)c3nc4ccccc4nc23)cc1OC,21.4,59.0,92.0,11.7*,32.6
C/C(=N\Nc1cccc2ccccc12)c1c(O)n(Cc2ccccc2)c(=O)[nH]c1=O,69.5,.,.,.,75.6
Cc1nc2cc(C(=O)N3CCC4(CC3)OCCO4)ccc2n1-c1cccc(F)c1,94.8,100.1,98.8,88.3,97.8
COCCCn1c(N)c(C(=O)NCCC(C)C)c2nc3ccccc3nc21,2.7*,87.4,81.2,18.1*,1.6*
CCCCc1ccc2[nH]cc(CCN)c2c1,3.9,84.5,83.5,14.3*,17.6
O=c1[nH]c(=S)[nH]c(O)c1CN1CCCCC1,92.5,.,.,.,95.2
Nc1c(C(=O)NCc2ccco2)c2nc3ccccc3nc2n1Cc1ccccc1,32.6,.,.,.,53.3
Cc1nn(Cc2ccc(Cl)cc2Cl)c(Cl)c1C(=O)Nc1ccc(OC(F)F)cc1,58.5,.,.,.,69.3
CN1CCC(N(C)c2nc(-c3ccccc3)nc3ccccc23)CC1,24.3,66.3,89.8,26.7*,24.4
C=CCn1c(O)c(C=NCCCOc2ccc(CC)cc2)c(=O)[nH]c1=S,70.2,48.9,82.9,31.5*,68.9
C=CCn1c(O)c(C(CC)=NC2CC2)c(=O)[nH]c1=O,104.5,100.1,101.0,86.4,90.9
CCCCNc1ccncc1S(=O)(=O)NC(=O)NC(C)C,106.2,102.4,107.3,103.5,92.5
CCOCCCN=Cc1c(O)n(Cc2ccccc2)c(=O)[nH]c1=O,98.8,97.4,89.2,95.3,105.9
Cc1ccnc(-n2c(C)cc(C=C3C(=O)N(C)C(=S)N(C)C3=O)c2C)c1,73.8,.,.,.,79.4
Cc1cccc(NC(N)=S)c1,106.2,.,.,.,92.2
CCCCn1c(=O)c(C(=O)Nc2cnccn2)c(O)c2ccccc21,45.6,72.7,48.3*,14.1*,54.2
O=c1[nH]c(=O)n(-c2ccccc2)c(O)c1/C=C1/C(c2ccccc2)=Nc2ccccc21,9.8,.,.,.,12.0
CCN(CC)CCNC(=O)c1c(O)c2ccccc2n(Cc2ccccc2)c1=O,64.1,107.0,90.1,26.6*,48.6
CCCCCc1nc2ccccc2c(=O)n1-c1ccc(Cl)cc1[N+](=O)[O-],95.9,.,.,.,94.1
N#Cc1cc2c(nc1SCC(=O)Nc1cc(Cl)ccc1Cl)C1CCN2CC1,0.7*,5.5*,7.1*,1.8*,1.1*
Nc1c(C(=O)NCc2ccco2)c2nc3ccccc3nc2n1CCN1CCOCC1,33.5,70.0,94.4,39.3*,52.1
CCCCn1c(N)c(C(=O)OCC2CCCO2)c2nc3ccccc3nc21 (stereo not drawn),93.4,60.2,87.0,50.3,86.9
CCN(CC)CCCNC(=O)c1c(O)c2ccccc2n(Cc2ccccc2)c1=O,46.6,100.5,74.2,9.1*,38.8
CCCCc1nc(N2CCNCC2)c(C#N)c2c1CSC(C)(C)C2,1.9*,.,.,.,1.7*
Nc1cc(Cl)c2nonc2c1[N+](=O)[O-],2.2*,.,.,.,4.9*
COC(=O)c1cc(COc2cc(C)cc3oc(=O)c4c(c23)CCC4)c(C)o1,.,89.2,95.9,92.0,.
